Usually MIC stands for the smallest concentration in the dilution series that meets the test's criterion for growth inhibition. The low end stands for inhibition by little substance, the high end for a need for much substance. What is called IC50 is the concentration needed to halve the response being measured.

This is an account of results in ChEMBL document CHEMBL1157875, “Thiosemicarbazones, semicarbazones, dithiocarbazates and hydrazide/hydrazones: anti-Mycobacterium tuberculosis activity and cytotoxicity” (Eur J Med Chem, 2010).

Values after ≈ are worked out from the molar mass of the structure shown. Bounds are passed on as bounds.

Test [1] deals with Mycobacterium tuberculosis. Put plainly: Antimycobacterial activity against Mycobacterium tuberculosis H37Rv after 7 days by resazurine microtiter assay. Conditions: 168 h. It counts as functional. The procedure, abridged:
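M. tuberculosis broth microdilution (REMA). Compounds dissolved as DMSO stocks and diluted in Middlebrook 7H9 broth with OADC enrichment. Culture and compounds combined in 96-well plates, in triplicate, incubated 7 days at 37 °C. Resazurin then added; fluorescence read at 530 nm excitation, 590 nm emission. Isoniazid run on every plate as standard.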
A general note: Alamar Blue is a resazurin reagent that responds to reducing activity.

A further test concerns J774. Put plainly: Cytotoxicity against mouse J774 cells after 24 hrs by resazurin assay. It counts as cell-based. Conditions: J774, 24 h. An outline of the steps:
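J774 macrophages grown to confluence at 37 °C in 5% CO2, then seeded at 1 × 10^5 cells/mL and allowed 24 h to adhere. Resazurin added for 6 h; fluorescence read at 530 nm excitation, 590 nm emission.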

Test [2] is described as follows: Selectivity index, ratio of IC50 for mouse J774 cells to MIC for Mycobacterium tuberculosis H37Rv. It counts as functional.

`S=C(N/N=C(/C(=N/NC(=S)Nc1ccccc1)c1ccccc1)c1ccccc1)Nc1ccccc1` had an MIC in test [1] of 49.1 µM (≈ 25 µg/mL). Moreover, 2.46 mM corresponded to half-maximal inhibition in the test on J774 (IC50). In addition, the “Selectivity Index” value in test [2] amounted to 50.

Consider `O=C(N/N=C(/C(=N/NC(=O)c1ccncc1)c1ccccc1)c1ccccc1)c1ccncc1`, for which the MIC in test [1] came out at 27.9 µM (≈ 12.5 µg/mL). For the same compound, in the test on J774, it took 0.349 mM to reach half-maximal inhibition (IC50). For the same compound, the “Selectivity Index” value in test [2] is listed as 12.5.

Take `O=C(N/N=C/c1ccccn1)c1ccccc1O`: the MIC in test [1] was at least 1040 µM. Moreover, the concentration for half-maximal inhibition (IC50) with J774 was determined as 1.3 mM. Besides, in test [2], the “Selectivity Index” value is reported as “<=1.25”.

Compound `C/C(=N\NC(=S)N1CCCCCC1)c1ccccn1` yielded a minimum inhibitory concentration (MIC) in test [1] of at least 181 µM. Further, in the test on J774, it took 4.52 mM to reach half-maximal inhibition (IC50). The “Selectivity Index” value in test [2] was “<=25”.

As for `C/C(=N\NC(=S)Nc1ccccc1)c1ccccn1`, the MIC in test [1] is 57.7 µM (≈ 15.6 µg/mL).

Consider `O=C(N/N=C/c1ccccc1O)c1ccccc1O`, for which the minimal inhibitory concentration (MIC) in test [1] was 122 µM (≈ 31.3 µg/mL). In addition, half-maximal inhibition in the test on J774 (IC50) was put at 1.22 mM. Moreover, the “Selectivity Index” value in test [2] is 10.

Compound `C/C(=N\NC(N)=S)c1ccccn1` registered an MIC in test [1] of 161 µM (≈ 31.3 µg/mL).

In the case of `CNC(=S)N/N=C(\C)c1ccccn1`, the MIC in test [1] was determined as 37.5 µM (≈ 7.8 µg/mL).

In turn, `CCNC(=S)N/N=C(\C)c1ccccn1` gave an MIC in test [1] of 14.1 µM (≈ 3.13 µg/mL). The IC50 with J774 stood at 2.81 mM. Also, the “Selectivity Index” value in test [2] is 200.
